Tests used:
[1] = target: Peripheral plasma membrane protein CASK (Homo sapiens, UniProt O14936); experiment: Inhibition of CASK in human HeLa cells lysate pre incubated for 15 mins followed by ADP acyl phosphate probe addition and measured after 10 mins by LC-MS/MS analysis; type: subcellular
Summary of the method: (§1)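 KiNativ profiling in HeLa lysate (5 mg/mL total protein). Lysate incubated 15 min with inhibitor at 50, 10, 2, 0.8 or 0 μM. ATP or ADP acylphosphate probe then added (5 μM final) and reacted 10 min. Reaction stopped with urea and analysed by targeted MS, using up to four fragment ions per kinase peptide-probe conjugate. % inhibition taken against untreated lysate. Run in duplicate.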

[2] = target: Cyclin-dependent kinase 2 (Homo sapiens, UniProt P24941); experiment: Inhibition of CDK2 K2 site in human HeLa cells lysate pre incubated for 15 mins followed by ADP acyl phosphate probe addition and measured after 10 mins by LC-MS/MS analysis; type: subcellular; summary of the method: as §1
[3] = target: Ribosomal protein S6 kinase alpha-5 (Homo sapiens, UniProt O75582); experiment: Inhibition of MSK1 domain 1 K1 site in human HeLa cells lysate pre incubated for 15 mins followed by ADP acyl phosphate probe addition and measured after 10 mins by LC-MS/MS analysis; type: subcellular
[4] = target: Cyclin-dependent kinase 16 (Homo sapiens, UniProt Q00536); experiment: Inhibition of PCTAIRE1 in human HeLa cells lysate pre incubated for 15 mins followed by ADP acyl phosphate probe addition and measured after 10 mins by LC-MS/MS analysis; type: subcellular
[5] = target: T1, Serine/threonine-protein kinase tousled-like 1 (Homo sapiens) (UniProt Q9UKI8); experiment: Inhibition of TLK1 in human HeLa cells lysate at 50 uM pre incubated for 15 mins followed by ADP acyl phosphate probe addition and measured after 10 mins by LC-MS/MS analysis relative to control; type: subcellular; conditions: time 25.0 min
T1 sequence (whole entry): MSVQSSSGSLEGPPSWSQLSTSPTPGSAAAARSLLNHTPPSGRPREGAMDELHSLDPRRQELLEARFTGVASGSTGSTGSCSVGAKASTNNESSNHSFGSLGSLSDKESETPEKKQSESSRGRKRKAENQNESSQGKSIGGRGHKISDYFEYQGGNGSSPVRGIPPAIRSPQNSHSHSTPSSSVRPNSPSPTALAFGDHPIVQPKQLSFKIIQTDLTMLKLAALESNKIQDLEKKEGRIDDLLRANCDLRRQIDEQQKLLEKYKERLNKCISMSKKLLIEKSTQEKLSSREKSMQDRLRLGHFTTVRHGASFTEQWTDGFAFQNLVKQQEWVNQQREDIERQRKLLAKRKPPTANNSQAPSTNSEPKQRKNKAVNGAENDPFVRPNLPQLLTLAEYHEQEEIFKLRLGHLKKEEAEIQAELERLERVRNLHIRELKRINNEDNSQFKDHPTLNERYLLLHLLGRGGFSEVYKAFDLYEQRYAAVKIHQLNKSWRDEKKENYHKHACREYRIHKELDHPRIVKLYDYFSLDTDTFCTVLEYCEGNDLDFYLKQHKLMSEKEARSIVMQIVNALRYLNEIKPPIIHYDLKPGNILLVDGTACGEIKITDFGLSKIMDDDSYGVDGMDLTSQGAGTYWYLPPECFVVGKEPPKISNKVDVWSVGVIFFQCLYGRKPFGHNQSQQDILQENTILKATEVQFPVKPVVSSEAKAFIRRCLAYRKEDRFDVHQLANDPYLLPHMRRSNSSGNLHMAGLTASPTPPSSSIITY

[6] = target: T2, Dual specificity mitogen-activated protein kinase kinase 3 (Homo sapiens) (UniProt P46734); experiment: Inhibition of MAP2K3 in human HeLa cells lysate at 2 uM pre incubated for 15 mins followed by ADP acyl phosphate probe addition and measured after 10 mins by LC-MS/MS analysis relative to control; type: subcellular; conditions: time 25.0 min
T2 sequence (whole entry): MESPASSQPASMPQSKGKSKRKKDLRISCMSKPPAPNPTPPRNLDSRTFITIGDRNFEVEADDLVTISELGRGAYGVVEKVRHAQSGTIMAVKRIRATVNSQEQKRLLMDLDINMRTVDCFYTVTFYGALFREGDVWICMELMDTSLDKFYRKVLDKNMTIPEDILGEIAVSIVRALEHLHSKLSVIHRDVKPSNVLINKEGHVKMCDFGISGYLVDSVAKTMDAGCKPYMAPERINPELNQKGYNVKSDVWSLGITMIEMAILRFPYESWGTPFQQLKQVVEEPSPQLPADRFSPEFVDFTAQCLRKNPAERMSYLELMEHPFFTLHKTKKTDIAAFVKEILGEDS

[7] = target: Ribosomal protein S6 kinase alpha-1 (Homo sapiens, UniProt Q15418); experiment: Inhibition of RSK1 domain 2 in human HeLa cells lysate at 50 uM pre incubated for 15 mins followed by ATP acyl phosphate probe addition and measured after 10 mins by LC-MS/MS analysis relative to control; type: subcellular; conditions: time 25.0 min
[8] = target: SRSF protein kinase 1 (Homo sapiens, UniProt Q96SB4); experiment: Inhibition of SRPK1 in human HeLa cells lysate at 50 uM pre incubated for 15 mins followed by ATP acyl phosphate probe addition and measured after 10 mins by LC-MS/MS analysis relative to control; type: subcellular; conditions: time 25.0 min
[9] = target: Mitogen-activated protein kinase kinase kinase 5 (Homo sapiens) (UniProt Q99683); experiment: Inhibition of MAP3K5 in human HeLa cells lysate at 2 uM pre incubated for 15 mins followed by ATP acyl phosphate probe addition and measured after 10 mins by LC-MS/MS analysis relative to control; type: subcellular; conditions: time 25.0 min
[10] = target: T3, Serine/threonine-protein kinase 4 (Homo sapiens) (UniProt Q13043); experiment: Inhibition of MST1 in human HeLa cells lysate at 2 uM pre incubated for 15 mins followed by ATP acyl phosphate probe addition and measured after 10 mins by LC-MS/MS analysis relative to control; type: subcellular; conditions: time 25.0 min
T3 sequence (whole entry): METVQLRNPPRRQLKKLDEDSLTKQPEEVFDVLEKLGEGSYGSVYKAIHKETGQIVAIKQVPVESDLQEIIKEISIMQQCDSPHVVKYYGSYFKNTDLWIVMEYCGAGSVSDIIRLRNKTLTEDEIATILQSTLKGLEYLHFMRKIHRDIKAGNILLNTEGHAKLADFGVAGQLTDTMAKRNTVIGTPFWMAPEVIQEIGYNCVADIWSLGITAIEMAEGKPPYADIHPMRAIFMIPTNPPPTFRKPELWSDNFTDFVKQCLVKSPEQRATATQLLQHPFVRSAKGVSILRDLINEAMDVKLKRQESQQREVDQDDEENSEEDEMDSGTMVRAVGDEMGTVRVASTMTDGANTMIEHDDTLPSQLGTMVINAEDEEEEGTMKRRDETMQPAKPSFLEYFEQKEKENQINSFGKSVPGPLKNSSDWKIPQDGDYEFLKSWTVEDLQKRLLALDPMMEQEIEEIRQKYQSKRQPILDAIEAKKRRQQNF

[11] = Tmax in Sprague-Dawley rat at 2 mg/kg, po measured up to 8 hrs by LC-MS/MS analysis; type: ADME, organism-based; conditions: in vivo
[12] = Cardiotoxicity in C57Bl/6 mouse assessed as vasculature instability in heart at 50 mg/kg, ip for 14 days by TUNEL assay; type: toxicity, organism-based; conditions: in vivo, 336 h, time 14 day
Summary of the method: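 Mice were dosed i.p. at 50 mg/kg over 14 days. Heart sections from treated and control mice were stained by immunofluorescence for CD31 and by TUNEL, with DNase-treated sections as the TUNEL positive control.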

SRSF protein kinase 1, sequence (Q96SB4 whole entry): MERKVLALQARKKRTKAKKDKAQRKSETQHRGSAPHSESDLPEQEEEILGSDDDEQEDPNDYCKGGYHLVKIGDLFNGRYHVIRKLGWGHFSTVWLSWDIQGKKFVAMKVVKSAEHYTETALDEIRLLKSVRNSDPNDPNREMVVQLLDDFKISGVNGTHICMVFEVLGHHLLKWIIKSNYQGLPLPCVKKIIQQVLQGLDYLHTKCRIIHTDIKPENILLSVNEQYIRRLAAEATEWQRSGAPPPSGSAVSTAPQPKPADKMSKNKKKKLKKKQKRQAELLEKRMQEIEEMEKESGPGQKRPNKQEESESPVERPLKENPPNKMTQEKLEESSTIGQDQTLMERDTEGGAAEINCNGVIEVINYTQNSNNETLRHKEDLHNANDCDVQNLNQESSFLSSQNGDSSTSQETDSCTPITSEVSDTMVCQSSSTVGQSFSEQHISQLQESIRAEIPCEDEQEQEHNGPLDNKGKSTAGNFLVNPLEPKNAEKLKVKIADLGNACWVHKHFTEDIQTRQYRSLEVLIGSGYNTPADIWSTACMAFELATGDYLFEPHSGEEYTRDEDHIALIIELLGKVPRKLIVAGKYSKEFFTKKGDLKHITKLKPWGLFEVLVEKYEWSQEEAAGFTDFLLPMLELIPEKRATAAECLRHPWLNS
Ribosomal protein S6 kinase alpha-5, sequence (O75582 whole entry, the tested form may be a part): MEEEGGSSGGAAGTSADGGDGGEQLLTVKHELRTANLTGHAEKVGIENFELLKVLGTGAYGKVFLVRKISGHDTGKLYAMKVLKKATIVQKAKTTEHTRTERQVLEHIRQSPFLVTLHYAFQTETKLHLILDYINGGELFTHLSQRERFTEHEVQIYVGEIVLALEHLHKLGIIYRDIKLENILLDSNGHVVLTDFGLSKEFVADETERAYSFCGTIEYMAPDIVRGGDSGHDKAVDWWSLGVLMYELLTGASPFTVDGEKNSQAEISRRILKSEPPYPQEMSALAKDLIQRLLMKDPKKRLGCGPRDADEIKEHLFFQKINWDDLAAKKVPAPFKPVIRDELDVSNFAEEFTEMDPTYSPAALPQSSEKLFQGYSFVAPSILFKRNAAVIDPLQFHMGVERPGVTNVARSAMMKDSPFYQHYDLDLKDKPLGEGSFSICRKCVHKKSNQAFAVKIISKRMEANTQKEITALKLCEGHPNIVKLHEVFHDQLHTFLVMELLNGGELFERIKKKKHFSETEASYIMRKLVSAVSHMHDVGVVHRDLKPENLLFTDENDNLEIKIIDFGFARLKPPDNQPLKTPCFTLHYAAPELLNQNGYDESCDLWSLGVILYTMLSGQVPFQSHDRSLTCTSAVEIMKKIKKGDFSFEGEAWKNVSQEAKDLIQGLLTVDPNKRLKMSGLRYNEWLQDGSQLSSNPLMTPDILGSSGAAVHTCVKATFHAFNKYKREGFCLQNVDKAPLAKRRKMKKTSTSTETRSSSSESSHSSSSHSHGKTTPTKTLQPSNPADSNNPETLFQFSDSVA
Ribosomal protein S6 kinase alpha-1, sequence (Q15418 whole entry, the tested form may be a part): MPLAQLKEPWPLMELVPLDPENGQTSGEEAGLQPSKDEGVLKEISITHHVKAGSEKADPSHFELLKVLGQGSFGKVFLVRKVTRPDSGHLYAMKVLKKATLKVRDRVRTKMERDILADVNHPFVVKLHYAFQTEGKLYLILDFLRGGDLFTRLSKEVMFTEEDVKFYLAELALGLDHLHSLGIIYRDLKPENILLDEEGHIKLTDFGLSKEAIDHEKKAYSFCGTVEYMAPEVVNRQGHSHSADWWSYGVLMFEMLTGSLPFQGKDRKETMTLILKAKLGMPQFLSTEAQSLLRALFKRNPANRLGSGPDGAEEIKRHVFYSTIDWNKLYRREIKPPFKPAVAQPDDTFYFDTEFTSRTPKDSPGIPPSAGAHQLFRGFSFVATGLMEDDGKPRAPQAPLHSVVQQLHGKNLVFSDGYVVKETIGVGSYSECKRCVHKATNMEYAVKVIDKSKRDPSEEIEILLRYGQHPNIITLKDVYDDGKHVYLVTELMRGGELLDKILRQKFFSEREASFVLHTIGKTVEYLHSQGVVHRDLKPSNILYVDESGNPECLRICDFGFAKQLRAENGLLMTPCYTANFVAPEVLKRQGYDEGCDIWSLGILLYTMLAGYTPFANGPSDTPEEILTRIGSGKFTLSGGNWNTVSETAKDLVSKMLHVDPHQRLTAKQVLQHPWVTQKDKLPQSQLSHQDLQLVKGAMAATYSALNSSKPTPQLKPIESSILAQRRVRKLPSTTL
Cyclin-dependent kinase 16, sequence (Q00536 whole entry): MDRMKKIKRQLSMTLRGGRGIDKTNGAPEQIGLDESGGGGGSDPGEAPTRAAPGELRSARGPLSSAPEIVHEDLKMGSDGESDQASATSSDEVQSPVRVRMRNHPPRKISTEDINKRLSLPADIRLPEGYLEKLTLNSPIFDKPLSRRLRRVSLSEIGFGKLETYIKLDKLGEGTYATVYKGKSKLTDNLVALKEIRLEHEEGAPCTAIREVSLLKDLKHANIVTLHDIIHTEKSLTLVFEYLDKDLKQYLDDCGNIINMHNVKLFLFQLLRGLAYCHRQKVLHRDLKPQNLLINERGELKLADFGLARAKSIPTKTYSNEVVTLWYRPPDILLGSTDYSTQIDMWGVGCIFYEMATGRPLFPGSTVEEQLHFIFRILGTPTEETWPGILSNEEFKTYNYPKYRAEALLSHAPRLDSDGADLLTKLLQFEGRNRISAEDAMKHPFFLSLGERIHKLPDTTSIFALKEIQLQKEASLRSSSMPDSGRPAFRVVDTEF
Mitogen-activated protein kinase kinase kinase 5 (Homo sapiens), sequence (Q99683 whole entry): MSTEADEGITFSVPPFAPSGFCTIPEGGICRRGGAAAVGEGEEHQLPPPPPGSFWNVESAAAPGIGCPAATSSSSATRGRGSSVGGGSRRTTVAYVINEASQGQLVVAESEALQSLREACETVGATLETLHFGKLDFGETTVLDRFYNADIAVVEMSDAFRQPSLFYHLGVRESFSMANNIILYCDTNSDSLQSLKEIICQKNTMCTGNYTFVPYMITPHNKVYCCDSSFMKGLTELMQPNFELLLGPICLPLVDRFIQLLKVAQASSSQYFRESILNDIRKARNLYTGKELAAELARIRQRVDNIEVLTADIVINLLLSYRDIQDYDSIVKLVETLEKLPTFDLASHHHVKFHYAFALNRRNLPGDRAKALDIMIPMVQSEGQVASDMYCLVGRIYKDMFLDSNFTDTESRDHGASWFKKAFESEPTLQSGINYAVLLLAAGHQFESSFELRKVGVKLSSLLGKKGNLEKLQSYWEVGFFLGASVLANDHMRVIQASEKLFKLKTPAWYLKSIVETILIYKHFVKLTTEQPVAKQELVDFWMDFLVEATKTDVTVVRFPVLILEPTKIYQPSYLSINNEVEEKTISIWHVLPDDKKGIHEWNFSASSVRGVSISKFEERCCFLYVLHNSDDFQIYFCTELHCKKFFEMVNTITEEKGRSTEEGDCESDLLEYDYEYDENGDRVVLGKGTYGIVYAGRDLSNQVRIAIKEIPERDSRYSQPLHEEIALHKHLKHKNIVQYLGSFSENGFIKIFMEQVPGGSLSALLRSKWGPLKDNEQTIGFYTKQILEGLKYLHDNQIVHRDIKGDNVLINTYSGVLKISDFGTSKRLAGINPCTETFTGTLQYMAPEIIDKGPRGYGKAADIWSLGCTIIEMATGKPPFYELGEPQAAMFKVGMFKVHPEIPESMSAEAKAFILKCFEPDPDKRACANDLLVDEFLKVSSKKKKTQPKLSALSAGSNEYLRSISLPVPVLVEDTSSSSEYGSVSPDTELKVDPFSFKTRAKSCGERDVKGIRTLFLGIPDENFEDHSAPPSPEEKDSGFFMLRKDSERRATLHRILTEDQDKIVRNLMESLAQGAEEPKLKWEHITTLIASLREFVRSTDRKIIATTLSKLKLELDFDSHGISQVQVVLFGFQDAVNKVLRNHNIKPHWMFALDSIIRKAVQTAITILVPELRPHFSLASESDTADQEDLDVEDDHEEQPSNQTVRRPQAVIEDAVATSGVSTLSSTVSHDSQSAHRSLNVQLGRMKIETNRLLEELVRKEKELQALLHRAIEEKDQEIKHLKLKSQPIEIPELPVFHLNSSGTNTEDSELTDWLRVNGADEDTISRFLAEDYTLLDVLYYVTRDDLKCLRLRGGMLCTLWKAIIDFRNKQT
Peripheral plasma membrane protein CASK, sequence (O14936 whole entry, the tested form may be a part): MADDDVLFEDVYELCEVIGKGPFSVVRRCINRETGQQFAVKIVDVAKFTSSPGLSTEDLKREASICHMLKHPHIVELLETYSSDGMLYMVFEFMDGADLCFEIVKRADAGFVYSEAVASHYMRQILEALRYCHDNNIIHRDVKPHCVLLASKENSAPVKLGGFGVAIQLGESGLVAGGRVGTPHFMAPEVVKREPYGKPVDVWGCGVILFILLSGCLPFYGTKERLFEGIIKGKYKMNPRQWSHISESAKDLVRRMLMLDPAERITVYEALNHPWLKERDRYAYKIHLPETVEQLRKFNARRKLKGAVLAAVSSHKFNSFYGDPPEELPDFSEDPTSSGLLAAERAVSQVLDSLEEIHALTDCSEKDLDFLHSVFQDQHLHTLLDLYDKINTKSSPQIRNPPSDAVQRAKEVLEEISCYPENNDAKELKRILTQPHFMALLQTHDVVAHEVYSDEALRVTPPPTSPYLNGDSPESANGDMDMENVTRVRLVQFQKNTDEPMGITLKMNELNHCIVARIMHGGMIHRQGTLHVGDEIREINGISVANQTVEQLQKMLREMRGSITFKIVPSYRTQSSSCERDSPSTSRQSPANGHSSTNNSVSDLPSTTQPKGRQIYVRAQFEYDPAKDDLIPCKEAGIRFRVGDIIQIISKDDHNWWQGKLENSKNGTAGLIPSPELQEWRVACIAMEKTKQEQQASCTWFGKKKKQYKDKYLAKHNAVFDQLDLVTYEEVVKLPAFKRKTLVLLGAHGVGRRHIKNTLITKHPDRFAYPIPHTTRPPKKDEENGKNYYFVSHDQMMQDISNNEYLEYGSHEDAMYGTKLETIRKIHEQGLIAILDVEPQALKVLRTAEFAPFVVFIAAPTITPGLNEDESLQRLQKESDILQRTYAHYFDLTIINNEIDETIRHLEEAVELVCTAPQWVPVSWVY

## CCOc1cc(N2CCC(O)CC2)ccc1Nc1ncc2c(n1)N(C)c1ccccc1C(=O)N2C
[1]
  IC50: > 50 µM
[2]
  IC50: > 50 µM
[3]
  IC50: > 50 µM
[4]
  IC50: > 50 µM
[5]
  inhibition: -4.5%
[6]
  inhibition: 7.5%
[7]
  inhibition: 73.1%
[8]
  inhibition: -7.5%
[9]
  inhibition: -6.5%
[10]
  inhibition: 2.2%
[11]
  Tmax: 30 min
[12]
  Activity: Non-Toxic
